Results reported in ChEMBL document CHEMBL4145478, “Synthesis and biological evaluation of bifendate derivatives bearing 6,7-dihydro-dibenzo[c,e]azepine scaffold as potential P-glycoprotein and tumor metastasis inhibitors” (Eur J Med Chem, 2018).
Where a name gives a salt, the structure may show the parent alone. Calls of active or inactive are those of the source. The calls are words filed in the database; no cut-off is given here.

Assays:
[1] = test system: K562/A02; experiment: Cytotoxicity against human K562/A02 cells assessed as reduction in cell viability after 72 hrs by MTS assay; format: cell-based; details: K562/A02, 72 h
How it was run: (§1)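 Cells (1×10^4/well) in RPMI-1640 grown 24 h, then exposed to a range of concentrations for 72 h at 37 °C, 5% CO₂. MTS added for a further 3 h at 37 °C; absorbance read at 490 nm. IC50 from dose-response curves; means of triplicate experiments.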

[2] = test system: K562; experiment: Cytotoxicity against human K562 cells assessed as reduction in cell viability after 72 hrs by MTS assay; format: cell-based; details: K562, 72 h; how it was run: as §1
[3] = test system: K562/A02; experiment: Inhibition of P-gp-mediated drug resistance in human K562/A02 cells assessed as reduction in adriamycin IC50 at 2 uM after 72 hrs by MTS assay relative to adriamycin alone; format: cell-based
How it was run: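 K562/A02 cells exposed to adriamycin with or without 2.0 μM modulator; verapamil 2.0 μM as reference. Viability by MTS after 72 h at 37 °C (absorbance 490 nm), adriamycin IC50 from dose-response curves. Reversal fold = adriamycin IC50 alone / adriamycin IC50 with modulator.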

[4] = test system: MDA-MB-231; experiment: Antimigratory activity against human MDA-MB-231 cells assessed as reduction in cell invasion at 5 to 45 uM after 24 hrs by crystal violet staining-based matrigel assay; format: functional
How it was run: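 MDA-MB-231 cells pretreated 24 h with 5, 15 or 45 μM, seeded in serum-free medium into transwell chambers precoated with matrigel (40 μg/100 μL/chamber, 37°C, 1 h); lower compartment medium with 10% FBS. Incubation 24 h, then invaded cells stained with crystal violet and counted in three random fields; expressed as % of control.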

[5] = test system: MDA-MB-231; experiment: Antimigratory activity against human MDA-MB-231 cells assessed as delay in cell migration at 5 to 45 uM after 4 hrs by crystal violet staining-based chamber migration assay relative to control; format: functional
How it was run: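 MDA-MB-231 cells pretreated 24 h with 5, 15 or 45 μM, suspended in serum-free medium and placed in upper transwell compartment; lower compartment medium with 10% FBS. After 4 h non-migrated cells swabbed off; migrated cells fixed in methanol, stained with 0.5% crystal violet, counted manually in three random fields. Migrated cells expressed as % of control.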

[6] = molecular target: 72 kDa type IV collagenase (Homo sapiens) (UniProt P08253); experiment: Inhibition of MMP2 activity in human MDA-MB-231 cells after 24 hrs by gelatin zymography assay; format: cell-based
[7] = test system: K562/A02; experiment: Effect on P-gp protein expression in human K562/A02 cells at 2 uM after 48 hrs by Western blot analysis; format: functional, cell-based
[8] = molecular target: 72 kDa type IV collagenase (Homo sapiens) (UniProt P08253); experiment: Residual MMP2 activity in human MDA-MB-231 cells at 5 uM after 24 hrs by gelatin zymography assay relative to control
[9] = test system: K562/A02; experiment: Inhibition of P-gp mediated efflux in human K562/A02 cells assessed as increase in intracellular Rh123 accumulation after 1 hr by flow cytometric analysis; format: cell-based
How it was run: (§2)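 1×10^6 K562 or K562/A02 cells preincubated 1 h at 37 °C with compound (10 μM single dose; dose-response at 10, 3.3 and 0.3 μM), verapamil or 0.1% DMSO vehicle, then 0.5 μM Rh123 for 30 min. Stopped and washed three times with ice-cold PBS; flow cytometry. Fold change = fluorescence over vehicle; mean ± S.D., three independent experiments.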

[10] = test system: K562/A02; experiment: Effect on P-gp mRNA expression in human K562/A02 cells at 2 uM after 48 hrs by RT-PCR analysis; format: functional, cell-based
[11] = test system: K562; experiment: Effect on intracellular Rh123 accumulation in human K562 cells at 0.3 to 10 uM after 1 hr by flow cytometric analysis; format: functional, cell-based; how it was run: as §2
[12] = test system: MDA-MB-231; experiment: Inhibition of MMP9 expression in human MDA-MB-231 cells after 24 hrs by Western blot analysis; format: functional, cell-based
How it was run: (§3)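 MDA-MB-231 cells exposed to 5, 15 or 45 μM for 24 h, then lysed; immunoblotted with antibodies against MMP-2 and MMP-9; detection with BCIP/NBT alkaline phosphatase substrate for 15 min.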

[13] = test system: MDA-MB-231; experiment: Antiproliferative activity against human MDA-MB-231 cells after 72 hrs by MTT assay; format: cell-based; details: MDA-MB-231, 72 h
[14] = test system: MMP-9 (92 kDa type IV collagenase, Homo sapiens); experiment: Inhibition of MMP9 activity in human MDA-MB-231 cells at 5 uM after 24 hrs by gelatin zymography assay relative to control; values are per cent of control
[15] = test system: MDA-MB-231; experiment: Inhibition of MMP2 expression in human MDA-MB-231 cells after 24 hrs by Western blot analysis; format: functional, cell-based; how it was run: as §3
[16] = test system: MDA-MB-231; experiment: Antimigratory activity against human MDA-MB-231 cells assessed as reduction in wound healing after 24 hrs by inverted microscopic analysis; format: functional, cell-based
How it was run: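 Confluent MDA-MB-231 monolayer scratched with 200 μL pipette tip, washed twice with PBS, then exposed to 5, 15 or 45 μM in DMEM with 10% FBS. Wound photographed by inverted microscope at 0 and 24 h. Relative migration = migration distance of treated cells divided by that of control.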

[17] = molecular target: Matrix metalloproteinase-9 (Homo sapiens) (UniProt P14780); experiment: Inhibition of MMP9 activity in human MDA-MB-231 cells after 24 hrs by gelatin zymography assay
[18] = Selectivity ratio of IC50 for human K562/A02 cells to IC50 for human K562 cells; format: ADME; details: K562/A02 cells and K562 cells, read-out: Ratio IC50

72 kDa type IV collagenase (Homo sapiens), sequence (P08253 110-660 limits assumed): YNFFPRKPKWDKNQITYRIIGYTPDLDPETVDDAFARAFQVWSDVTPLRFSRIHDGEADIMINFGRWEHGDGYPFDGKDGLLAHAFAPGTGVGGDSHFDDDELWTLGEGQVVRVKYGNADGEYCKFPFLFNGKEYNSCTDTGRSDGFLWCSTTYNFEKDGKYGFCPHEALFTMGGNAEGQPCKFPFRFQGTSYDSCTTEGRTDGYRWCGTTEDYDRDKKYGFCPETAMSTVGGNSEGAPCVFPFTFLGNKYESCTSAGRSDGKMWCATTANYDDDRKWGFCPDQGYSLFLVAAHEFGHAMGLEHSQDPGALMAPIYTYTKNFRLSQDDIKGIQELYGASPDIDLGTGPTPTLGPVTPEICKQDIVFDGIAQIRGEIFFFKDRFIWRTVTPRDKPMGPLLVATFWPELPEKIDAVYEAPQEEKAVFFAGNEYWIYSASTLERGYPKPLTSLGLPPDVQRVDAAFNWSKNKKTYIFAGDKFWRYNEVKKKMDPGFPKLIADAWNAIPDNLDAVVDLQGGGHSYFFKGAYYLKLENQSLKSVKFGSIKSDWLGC
Matrix metalloproteinase-9 (Homo sapiens), sequence (P14780 whole entry): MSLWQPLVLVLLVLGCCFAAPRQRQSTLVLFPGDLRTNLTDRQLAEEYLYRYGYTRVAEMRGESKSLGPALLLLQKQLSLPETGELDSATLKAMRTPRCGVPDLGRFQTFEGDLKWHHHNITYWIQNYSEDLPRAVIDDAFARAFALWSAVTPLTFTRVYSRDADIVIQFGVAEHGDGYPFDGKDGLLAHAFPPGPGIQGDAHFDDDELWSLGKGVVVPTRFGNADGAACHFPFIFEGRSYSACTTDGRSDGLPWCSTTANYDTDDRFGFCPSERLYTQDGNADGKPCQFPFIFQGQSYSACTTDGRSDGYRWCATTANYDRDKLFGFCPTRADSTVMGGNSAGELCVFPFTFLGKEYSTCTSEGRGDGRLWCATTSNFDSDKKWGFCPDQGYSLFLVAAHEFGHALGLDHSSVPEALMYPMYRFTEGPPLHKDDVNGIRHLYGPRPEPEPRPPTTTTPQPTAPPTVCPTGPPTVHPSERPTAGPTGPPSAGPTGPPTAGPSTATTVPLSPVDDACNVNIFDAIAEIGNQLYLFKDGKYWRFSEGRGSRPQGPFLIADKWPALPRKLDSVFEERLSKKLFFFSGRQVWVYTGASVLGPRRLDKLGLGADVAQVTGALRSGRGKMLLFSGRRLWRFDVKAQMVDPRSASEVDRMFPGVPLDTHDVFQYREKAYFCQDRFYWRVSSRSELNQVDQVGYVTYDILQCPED

Structure (SMILES)	IC50 [1] [µM]	IC50 [2] [µM]	other results
COc1ccc(NC(=O)CCN2Cc3cc(OC)c4c(c3-c3c(cc(OC)c5c3OCO5)C2)OCO4)cc1	43.2	29.8	–
COc1cc(C(=O)NCCN2Cc3cc(OC)c4c(c3-c3c(cc(OC)c5c3OCO5)C2)OCO4)cc(OC)c1OC	47.2	16.9	fold change (FC) [3]: 3.82; Activity [4]: Active; Activity [5]: 65.7%; inhibition [6]: Dose-dependent effect; Activity [7]: inactive; residual activity [8]: 59.1%; inhibition [9]: Dose-dependent effect; Activity [10]: inactive; inhibition [11]: inactive; inhibition [12]: Dose-dependent effect; IC50 [13]: 85.8 µM; residual activity [14]: 58.2%; inhibition [15]: Dose-dependent effect; Activity [16]: Active; inhibition [17]: Dose-dependent effect
COc1cc2c(c3c1OCO3)-c1c(cc(OC)c3c1OCO3)CN(CCNC(=O)c1ccc(C)cc1)C2	28.2	14.4	–
COc1cccc2c1C(=O)c1c(O)c3c(c(O)c1C2=O)C[C@@](O)(C(=O)CO)C[C@@H]3O[C@H]1C[C@H](N)[C@H](O)[C@H](C)O1 [DOXORUBICIN HYDROCHLORIDE]	25	0.39	selectivity ratio [18]: 64
COc1cc2c(c3c1OCO3)-c1c(cc(OC)c3c1OCO3)CN(CCCCCCNC(=O)c1ccc(Cl)cc1Cl)C2	34.5	13.7	–
COc1cc2c(c3c1OCO3)-c1c(cc(OC)c3c1OCO3)CN(CCCCCCNC(=O)c1ccc(C)cc1)C2	23.3	8.18	–
COc1ccccc1C(=O)NCCN1Cc2cc(OC)c3c(c2-c2c(cc(OC)c4c2OCO4)C1)OCO3	63.9	15	–
COc1cc2c(c3c1OCO3)-c1c(cc(OC)c3c1OCO3)CN(CCc1ccc3c(c1)OCO3)C2	> 100	51.4	fold change (FC) [3]: 3.99
COc1ccc(C(=O)NCCN2Cc3cc(OC)c4c(c3-c3c(cc(OC)c5c3OCO5)C2)OCO4)cc1OC	65.8	30.5	inhibition [9]: Dose-dependent effect; inhibition [11]: inactive
COc1cc2c(c3c1OCO3)-c1c(cc(OC)c3c1OCO3)CN(CCCCCCNC(=O)c1cccs1)C2	29	12.5	–
COc1cc2c(c3c1OCO3)-c1c(cc(OC)c3c1OCO3)CN(CCCCCCNC(=O)c1ccc(Cl)c(Cl)c1)C2	11.5	5.07	–
COc1ccccc1NC(=O)CCN1Cc2cc(OC)c3c(c2-c2c(cc(OC)c4c2OCO4)C1)OCO3	72.9	23.1	–
COc1cc2c(c3c1OCO3)-c1c(cc(OC)c3c1OCO3)CN(CCCCCCNC(=O)c1ccc(Cl)cc1)C2	18.4	5.85	–
COc1ccccc1C(=O)NCCCCCCN1Cc2cc(OC)c3c(c2-c2c(cc(OC)c4c2OCO4)C1)OCO3	26.2	11	–
COc1ccc(NC(=O)CCN2Cc3cc(OC)c4c(c3-c3c(cc(OC)c5c3OCO5)C2)OCO4)cc1OC	69.9	34.8	fold change (FC) [3]: 5.76; Activity [4]: Active; Activity [5]: 54.8%; inhibition [6]: Dose-dependent effect; Activity [7]: inactive; residual activity [8]: 52.8%; inhibition [9]: Dose-dependent effect; Activity [10]: inactive; inhibition [11]: inactive; inhibition [12]: Dose-dependent effect; IC50 [13]: 80.5 µM; residual activity [14]: 52.6%; inhibition [15]: Dose-dependent effect; Activity [16]: Active; inhibition [17]: Dose-dependent effect
COc1ccc(C(=O)NCCCCCCN2Cc3cc(OC)c4c(c3-c3c(cc(OC)c5c3OCO5)C2)OCO4)cc1OC	28.3	14.1	–
COc1cc(C(=O)NCCCCCCN2Cc3cc(OC)c4c(c3-c3c(cc(OC)c5c3OCO5)C2)OCO4)cc(OC)c1OC	31.8	11.8	–
